HKDC1 inhibitor: HKDC1 hexokinase inhibitors, primary screen, biochemical, fluorescence, uHTS | recombinant HKDC1, G6PDH/diaphorase resazurin coupled fluorescence | inhibition, % at 20 µM | 340,000 tested, 0.16% active | Q2TB90;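 active = inhibition above about 35% when tested at 20 µM, limit read from the data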;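 also: plate controls were DMSO wells with enzyme for no effect and DMSO wells lacking enzyme for full effect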
Target sequence (Q2TB90 whole entry, looked up): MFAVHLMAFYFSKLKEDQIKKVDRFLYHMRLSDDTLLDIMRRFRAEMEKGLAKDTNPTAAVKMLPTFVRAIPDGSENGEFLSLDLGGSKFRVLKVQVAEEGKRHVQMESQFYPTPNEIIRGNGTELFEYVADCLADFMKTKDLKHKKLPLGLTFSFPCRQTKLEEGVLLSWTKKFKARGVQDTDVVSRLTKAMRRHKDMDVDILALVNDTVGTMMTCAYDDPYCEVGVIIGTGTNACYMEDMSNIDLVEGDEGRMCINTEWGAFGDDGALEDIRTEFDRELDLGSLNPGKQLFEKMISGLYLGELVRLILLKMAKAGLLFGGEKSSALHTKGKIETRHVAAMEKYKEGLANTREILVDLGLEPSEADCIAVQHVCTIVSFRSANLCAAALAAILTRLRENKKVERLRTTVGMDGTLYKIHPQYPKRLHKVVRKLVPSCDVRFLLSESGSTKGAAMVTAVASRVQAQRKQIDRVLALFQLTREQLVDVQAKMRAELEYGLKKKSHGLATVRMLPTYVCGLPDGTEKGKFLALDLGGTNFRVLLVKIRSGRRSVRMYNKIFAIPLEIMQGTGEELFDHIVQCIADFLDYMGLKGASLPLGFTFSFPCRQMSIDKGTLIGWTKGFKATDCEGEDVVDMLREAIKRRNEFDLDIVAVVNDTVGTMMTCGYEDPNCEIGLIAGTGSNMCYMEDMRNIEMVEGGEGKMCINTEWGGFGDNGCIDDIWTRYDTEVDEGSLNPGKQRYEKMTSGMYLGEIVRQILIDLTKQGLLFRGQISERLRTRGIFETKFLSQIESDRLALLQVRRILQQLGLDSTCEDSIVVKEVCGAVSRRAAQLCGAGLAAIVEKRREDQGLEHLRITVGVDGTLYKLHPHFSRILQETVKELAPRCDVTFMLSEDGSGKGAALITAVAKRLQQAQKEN
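Assay system: recombinant HKDC1 hexokinase; detection: coupled resazurin fluorescence, excitation 525 nm, emission 613 nm; benchmarks: DMSO-plus-enzyme-mix negative control, buffer-substituted positive control; compound dosing: single 20 µM dose; schedule: 90 min at room temperature in dark; also added: glucose plus 1 mM ATP as hexokinase substrates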
Diaph act CS: compounds boosting diaphorase resazurin reduction – biochemical, uHTS, resorufin fluorescence, counter-screen for diaphorase-coupled primary assays, primary screen; 190,000 tested, 0.005% active; Diaphorase/resazurin coupled assay, 16 min; stronger effect = higher value; 1 = vehicle wells, 0 = NADH-free wells; activation factor at 20 µM;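 active = diaphorase activity raised at least twofold by the compound at 20 µM; inactive = activation factor below 2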
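Material: purified diaphorase enzyme from Clostridium kluyveri; Also added: 0.114 mM NADH and 0.1 mM resazurin, final amounts; Doses: single compound dose of 20 µM, 1% DMSO final; Times: 16 min enzyme reaction, ambient temperature; Detection: resorufin fluorescence, excitation 544 nm, emission 590 nm; Measure: increased resorufin signal from activators or reducing compounds.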
G6PDH counter-1: L. mesenteroides G6PDH inhibitors, counter-screen for G6PDH-coupled screening assays, biochemical, Leuconostoc mesenteroides enzyme; glucose-6-phosphate dehydrogenase [Leuconostoc mesenteroides]; Purified L. mesenteroides G6PDH, diaphorase/resazurin coupled fluorescence, 45 min; inhibition, % at 5 µM; 200,000 tested, 0.12% active; in the data active = inhibition above about 50%
PfG6PD inh: PfG6PD enzyme inhibitors, primary screen, biochemical, fluorescence intensity, uHTS; PfGluPho enzyme, NADPH resazurin-diaphorase fluorescence; inhibition, % at 20 µM; 350,000 tested, 0.78% active; AID 504690, 2011;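 active = inhibition reaching at least a set limit at 20 µM in the primary screen, cut at about 59% in these data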;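 also: 0% = DMSO wells with substrate and 100% = DMSO wells lacking glucose-6-phosphate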
Diaphorase inh: diaphorase inhibitors and chemical oxidizers, primary screen, counter-screen for diaphorase-coupled primary assays, biochemical, uHTS, resorufin fluorescence; diaphorase resazurin-to-resorufin fluorescence, NADH, 16 min; bacterial (C. kluyveri) enzyme, not human; inhibition, % at 20 µM; 190,000 tested, 0.69% active; AID 1217, 2008;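 active = primary screen inhibition at 20 µM above a set limit, cut at about 50% in these data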;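 also: plate controls were DMSO with full reaction for no effect and wells lacking NADH for full effect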
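Test system: diaphorase enzyme from Clostridium kluyveri; amount: diaphorase at 0.14 U/mL in enzyme working solution; detection: fluorescence of resorufin formed from resazurin, Ex 544/Em 590 nm; times: reaction incubation of 16 min at room temperature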
TbHK1 inh: Trypanosoma brucei hexokinase 1 inhibitors, primary screen, biochemical, G6PDH-coupled NADH absorbance, MLSCN library; inhibition, % at 10 µM; 220,000 tested, 0.11% active; recombinant TbHK1, G6PDH-coupled NADH A340; AID 1430, 2008;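 active = inhibition of 50% or more in the single-dose primary screen; inactive = inhibition below 50%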
G6PDH counter-2: Leuconostoc G6PDH inhibition, confirmation, counter-screen for TbHK1 inhibitor project, biochemical, DPI cherry-picked compounds, single concentration. shares compounds with TbHK1 inh. purified G6PDH, NADH absorbance, 1 h. inhibition, % at 10 µM. 210 tested, 7% active. AID 2516, 2010;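 active = at least 50% inhibition in the glucose-6-phosphate dehydrogenase coupled counterscreen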
TbHK1 rescreen: TbHK1 inhibitor retest, confirmation, biochemical, DPI cherry-picked primary actives; AID 2560, 2010; inhibition, % at 10 µM; recombinant TbHK1, G6PDH-coupled NADH A340 absorbance; 210 tested, 10% active; shares compounds with TbHK1 inh;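 active = inhibition of at least 50% in both of the two screening runs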;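 also: 0% and 100% set by the maximum and minimum signal control wells on each plate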
* = called active by the depositor; · = no result given; ! = not active in a repeat. Hits are enriched below; roughly 1.3% of the tested compounds scored in any of these assays.

SMILES	HKDC1 inhibitor	Diaph act CS	G6PDH counter-1	PfG6PD inh	Diaphorase inh	TbHK1 inh	G6PDH counter-2	TbHK1 rescreen
S=C(NNc1ccnc2cc(Cl)ccc12)Nc1ccc(Cl)cc1Cl	-23	·	·	23	·	61*	109*	60*
O=C(c1ccccc1F)N1CCN(C(=O)C(c2ccccc2)c2ccccc2)CC1	-5	·	·	-11	·	·	·	·
CC1=NOC(=O)/C1=C/c1ccc(-c2ccc(Cl)cc2)o1	·	0.8	0	·	16	11	·	·
COC(=O)C1(NC(=O)CNC(=O)OCc2ccccc2)CCCC1	-3	·	·	-10	·	·	·	·
Nc1cc(=O)[nH]c(SCC(=O)c2ccc(F)cc2)n1	11	·	·	-3	·	·	·	·
CCN1CCc2c(sc(N)c2C#N)C1	4	0.9	-21	6	11	-23	·	·
CCCCn1c(NC(=S)Nc2ccccc2)nc2ccccc21	-32	1	-21	1	0	62*	-33	-37
COC1C=CC=C(C)C(=O)NC2=CC(=O)C(N)=C(CC(C)CC(OC)C(O)C(C)C=C(C)C1OC(N)=O)C2=O (stereo not given)	6	·	·	-40	·	·	·	·
CC1SCC(NC(=O)c2ccc(Cl)cc2)CS1 (stereo not given)	-2	·	·	-5	·	51*	-1	0
COC(=O)c1ccc(Oc2coc3cc(OCc4ccc([N+](=O)[O-])cc4)ccc3c2=O)cc1	-6	1	-1	0	-3	26	·	·
CCC1Oc2ccccc2N(CC(=O)Nc2ccccc2OC)C1=O (stereo not given)	-6	0.9	10	22	13	51*	2	0
NC(=O)SC/C(=N\S(=O)(=O)c1ccccc1)Nc1ccccc1	-8	0.9	1	-12	13	58*	0	2
CN1C(=O)C(Cl)(Cl)C(=O)c2ccccc21	-7	0.2	25	44	76*	75*	33	33
COc1ccccc1C1CCN(C(=O)c2cccs2)CC1	-4	·	·	-5	·	50*	-3	-1
CC(C)(C)c1ccc(OCC(=O)NCCN2CCOCC2)cc1	-4	·	·	-2	·	·	·	·
CCOC(=O)c1nn(-c2ccccc2)c(=O)c2c(N)scc12	15	0.6	46	59	36	-9	·	·
NC(=O)C1CCN(C(=O)c2cc(S(=O)(=O)N3CCOCC3)c(Cl)cc2Cl)CC1	-3	0.9	2	9	8	69*	-8	-3
CN(C)C(=S)Nn1c(-c2ccccc2)nc2ccccc2c1=O	-3	1	3	-1	4	-4	·	·
Cc1ccc(CNC(=O)CCS(=O)(=O)c2ccc(Br)cc2)cc1	-4	1	7	-9	2	68*	-3	79*
COc1ccccc1C(=O)NCC(=O)NCCC(c1ccccc1)c1ccccc1	0	·	·	-12	·	·	·	·
CC(O)C(=O)N/N=C/c1cccc2ccccc12 (stereo not given)	-11	1	-1	14	1	-20	·	·
O=C(/C=C/c1cc[n+](CC(=O)c2ccc3cccc4c3c2CC4)cc1)c1ccc2cccc3c2c1CC3	19	·	·	73*	·	75*	100*	45
CCOC(=O)N1CCN(Cc2ccccc2Cl)CC1	-7	0.9	15	-8	10	-4	·	·
CC(C)C(O)P(=O)(OCc1ccccc1)c1ccc(N(C)C)cc1 (stereo not given)	-17	0.9	6	-5	6	57*	-5	2
COC(=O)NCCOC(=O)N(O)c1ccc(Br)cc1	-2	0.8	11	5	20	57*	-1	3
SMILES	HKDC1 inhibitor	Diaph act CS	G6PDH counter-1	PfG6PD inh	Diaphorase inh	TbHK1 inh	G6PDH counter-2	TbHK1 rescreen
O=C(NC1(Cc2ccccc2)CCN(CCc2cccs2)C1=O)c1ccccc1 (stereo not given)	0	·	·	11	·	·	·	·
CC12CCC(C(=O)NC(c3ccccc3)c3ccccc3)(OC1=O)C2(C)C (stereo not given)	4	0.9	4	0	7	61*	-7	4
COC(=O)c1c(C)[nH]c(C(=O)CSc2ccc(Cl)cc2)c1C	4	0.9	-3	-4	11	50*	-6	-11
CC(=Nc1ccc(O)cc1)c1sc2ccccc2c1O	2	0.8	-22	18	23	-1	·	·
COc1ccc(CCNC(=O)c2nnn(CC(=O)Nc3ccccc3C)c2N)cc1OC	2	1	7	-8	-1	55*	-6	-7
CC(O)c1nc2ccc(Cc3ccc4nc(C(C)O)[nH]c4c3)cc2[nH]1 (stereo not given)	0	1.1	11	-5	-6	55*	-5	-7
CC(C)CNC(=O)NC1C(NC(=O)NCC(C)C)N(C)C(=O)N1C (stereo not given)	-2	1	5	-8	-4	57*	-9	-2
CCCn1c(N)c(C(=O)CSc2ncn[nH]2)c(=O)n(C)c1=O	-5	·	·	-2	·	·	·	·
CC(C)(C)OC(=O)NCC(=O)NCC(=O)OCc1ccccc1	4	0.9	-14	-24	5	53*	3	1
O=S(=O)(Nc1ccccc1N1CCCC1)c1ccccc1C(F)(F)F	·	·	·	16	·	·	·	·
O=C(COc1ccccc1)Nc1nnc(S(=O)(=O)Nc2ccccc2)s1	0	·	·	-25	·	·	·	·
Cc1ccc(-c2nnc3c4ccccc4c(C)nn23)cc1NC(=O)CN1CCOCC1	·	0.9	0	·	11	51*	-20	-11
